Key:
PBMC = experiment: Effect on LPS stimulated TNF-alpha release from hPBMCs; type: functional, cell-based; conditions: Homo sapiens
How it was run: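 Human peripheral blood mononuclear cells incubated with inhibitor, then stimulated with LPS/IFNγ for 3 h; TNFα in supernatants quantified by ELISA.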

[1] = target: Mitogen-activated protein kinase 14 (Mus musculus, UniProt P47811); experiment: Inhibition of murine Mitogen-activated protein kinase p38 alpha
How it was run: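 Phosphorylated His-tagged murine p38α MAP kinase (10 ng/well) assayed with immobilized GST-ATF-2 as substrate.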

Mus musculus = experiment: Compound was tested for the inhibition of TNF-alpha release after LPS stimulation in mice at a dose of 30 mg/kg, po; type: functional
How it was run: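 Mice given compound orally at 30 mg/kg; 1 h after dosing, LPS (20 mg/kg) injected iv. One hour later blood collected and TNFα measured by mouse-specific ELISA.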

Mitogen-activated protein kinase 14, sequence (P47811 whole entry): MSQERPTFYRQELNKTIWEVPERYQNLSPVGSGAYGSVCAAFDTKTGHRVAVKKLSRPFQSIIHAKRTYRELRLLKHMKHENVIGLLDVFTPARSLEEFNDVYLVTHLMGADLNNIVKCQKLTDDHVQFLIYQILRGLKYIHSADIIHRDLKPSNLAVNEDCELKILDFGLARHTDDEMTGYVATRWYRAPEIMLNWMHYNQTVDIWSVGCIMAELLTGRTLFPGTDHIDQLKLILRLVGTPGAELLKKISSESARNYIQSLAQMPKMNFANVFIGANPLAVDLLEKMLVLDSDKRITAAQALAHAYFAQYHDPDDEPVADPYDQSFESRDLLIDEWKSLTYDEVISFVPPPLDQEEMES

Cc1ccc(S(=O)(=O)Nc2ccc3c(c2)CNC(=O)N3c2c(Cl)cccc2Cl)cc1
IC50 (PBMC): > 10000 nM | IC50 [1]: 1800 nM

O=C1NCc2ccccc2N1c1c(Cl)cccc1Cl
IC50 [1]: 11800 nM

O=C1NCc2cc(NS(=O)(=O)c3ccccc3Cl)ccc2N1c1c(Cl)cccc1Cl
IC50 (PBMC): 510 nM | IC50 [1]: 180 nM

O=C1NCc2cc(NS(=O)(=O)c3cc(Cl)ccc3Cl)ccc2N1c1c(Cl)cccc1Cl
IC50 (PBMC): 390 nM | IC50 [1]: 100 nM

O=C1NCc2cc(NS(=O)(=O)c3ccccc3)ccc2N1c1c(Cl)cccc1Cl
IC50 (PBMC): 140 nM | IC50 [1]: 53 nM

O=C1NCc2cc(Sc3ccc(F)cc3F)ccc2N1c1c(Cl)cccc1Cl
IC50 (PBMC): 960 nM | IC50 [1]: 470 nM

CN(c1ccc2c(c1)CNC(=O)N2c1c(Cl)cccc1Cl)S(=O)(=O)c1cc(Cl)ccc1Cl
IC50 (PBMC): 1200 nM | IC50 [1]: 780 nM

COc1cc2c(-c3ccccc3)nc(=O)n(C(C)C)c2cc1N1CCOCC1
IC50 [1]: 14000 nM

O=C(Nc1ccc2c(c1)CNC(=O)N2c1c(Cl)cccc1Cl)c1ccccc1
IC50 (PBMC): 10000 nM | IC50 [1]: 8500 nM

O=C1NCc2cc(NS(=O)(=O)c3cc(Cl)ccc3O)ccc2N1c1c(Cl)cccc1Cl
IC50 [1]: 570 nM

Cc1cc(OCCCN2CCOCC2)cc(C)c1N1C(=O)NCc2cc(NS(=O)(=O)c3ccc(F)c(Cl)c3)ccc21
inhibition in vivo at 30 mg/kg (Mus musculus): 42%

O=C1NCc2cc(NCc3ccccc3)ccc2N1c1c(Cl)cccc1Cl
IC50 (PBMC): 1200 nM | IC50 [1]: 150 nM

O=C1NCc2cc(NS(=O)(=O)c3ccc(F)c(Cl)c3)ccc2N1c1c(Cl)cccc1Cl
IC50 (PBMC): 84 nM | IC50 [1]: 34 nM

O=C1NCc2cc(Nc3ccc(F)cc3F)ccc2N1c1c(Cl)cccc1Cl
IC50 (PBMC): 290 nM | IC50 [1]: 380 nM
